Experimental data from ChEMBL document CHEMBL4725333, “Carbazole-based fluorescent probes for G-quadruplex DNA targeting with superior selectivity and low cytotoxicity” (Bioorg Med Chem, 2020).
pIC50: −log10 of the molar value. The source made the active and inactive calls. The rule behind the calls is not given here.

What was measured:
Quadruplex DNA [1] = experiment: Binding affinity to human c-myc G-quadruplex DNA assessed as increase in fluorescence in presence of c-myc at 1 uM by fluorescence titration analysis; format: nucleic-acid assay
How it was run: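 Probe at 1 µM in 10 mM Tris-HCl, 60 mM KCl, pH 7.4, titrated stepwise with c-myc G-quadruplex DNA (0–3 µM). Emission monitored near 545–547 nm, and F/F₀ of integral fluorescence fitted to an independent-site model. Linear range 0–0.8 µM DNA; detection limit from LOD = 3σ/k.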

Quadruplex DNA [2] = experiment: Binding affinity to human c-myc G-quadruplex DNA in Tris Hcl buffer assessed as fluorescence lifetime of compound at 400 nm at pH 7.4 by fluorescence emission analysis (Rvb (absence of c-myc G-quadruplex DNA ) = 0.513 ns); format: nucleic-acid assay
Quadruplex DNA [3] = experiment: Binding affinity to human c-myc G-quadruplex DNA uM by circular dichroism spectroscopy; format: nucleic-acid assay
How it was run: (§1)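 CD titration of c-myc G-quadruplex DNA (5 µM) with 0–2 equivalents of probe, in 10 mM Tris-HCl, 60 mM KCl, pH 7.4.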

Quadruplex DNA [4] = experiment: Effect on topology of human c-myc G-quadruplex DNA assessed as change in conformation at 245 nm at DNA to compound ratio of 1:1 by circular dichroism spectroscopy; format: nucleic-acid assay; how it was run: as §1
Quadruplex DNA [5] = experiment: Induction of stabilization of human c-myc G-quadruplex assessed inhibition of Taq polymerase mediated DNA polymerization at high concentration upto 20 uM by PCR-stop assay; format: nucleic-acid assay; details: dose microM <=20
How it was run: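 PCR-stop assay. Probe (0–20 µM) was added to 1x PCR buffer containing 10 pmol c-myc template, 10 pmol c-myc rev primer, 0.2 mM dNTPs and 1.5 units Taq polymerase. Products were resolved on 15% non-denaturing polyacrylamide gels in 1× TBE. A mutant c-myc oligomer unable to fold served as control.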

[6] = Cytotoxicity against human HCCC9810 cells assessed as reduction in cell viability incubated for 72 hr by CCK8 assay; format: cell-based; details: HCCC9810, 72 h
How it was run: (§2)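 HCCC-9810, RBE and 293T cells exposed to probe at 0–100 µM for 72 h. Viable cells quantified by CCK-8 assay.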

[7] = Cytotoxicity against human RBE cells assessed as reduction in cell viability incubated for 72 hr by CCK8 assay; format: cell-based; how it was run: as §2
HEK-293T = experiment: Cytotoxicity against human 293T cells assessed as reduction in cell viability incubated for 72 hr by CCK8 assay; format: cell-based; how it was run: as §2
Quadruplex DNA [8] = experiment: Competitive binding affinity to human c-myc G-quadruplex DNA assessed as increase in fluorescence in presence of ssDNA and dsDNA at 1 uM by fluorescence titration analysis; format: nucleic-acid assay
How it was run: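 Competition titration: probe at 1 µM with 20 µM ds26 duplex DNA, then stepwise addition of c-myc G-quadruplex DNA, in 10 mM Tris-HCl, 60 mM KCl, pH 7.4. Read-out was fluorescence emission.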

Quadruplex DNA [9] = experiment: Binding affinity to human c-myc G-quadruplex DNA assessed as increase in fluorescence in presence of BSA/HSA at 1 uM by fluorescence titration analysis; format: nucleic-acid assay
How it was run: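 Probe fluorescence followed with increasing BSA or HSA as interfering proteins, in the same Tris-HCl/KCl pH 7.4 titration system.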

Quadruplex DNA [10] = experiment: Inhibition of hemin binding to human c-myc G4 quadruplex DNA by measuring peroxidase activity within 30 at 415 nm by G4/hemin peroxidase inhibition assay; format: nucleic-acid assay
How it was run: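 G4/hemin peroxidase assay in 10 mM Tris-HCl, 60 mM KCl, pH 7.4, with c-myc 0.4 µM, hemin 0.8 µM, ABTS²⁻ 0.18 mM and H₂O₂ 0.06 mM, across varied probe concentrations. Oxidized ABTS product followed by absorbance at 415 nm over 30 min.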

Quadruplex DNA [11] = experiment: Binding affinity to human c-myc G-quadruplex DNA with TTGA GGG T GGG TA GGG T GGG TAAA flanking loops assessed as relative fluorescence intensity at 1 uM measured at pH 7.4 by fluorescent titration; format: nucleic-acid assay
Quadruplex DNA [12] = experiment: Binding affinity to human c-myc G-quadruplex DNA with TTG AATGGG TGGGT AGGGT GGGT AAA flanking loops assessed as relative fluorescence intensity at 1 uM measured at pH 7.4 by fluorescent titration; format: nucleic-acid assay
Quadruplex DNA [13] = experiment: Binding affinity to human c-myc G-quadruplex DNA with TTG AGGG TAAGGGT AGGGT GGGT AAA flanking loops assessed as relative fluorescence intensity at 1 uM measured at pH 7.4 by fluorescent titration; format: nucleic-acid assay
Quadruplex DNA [14] = experiment: Binding affinity to human c-myc G-quadruplex DNA with TTG AGGG TGGGT AATGGGT GGGT AAA flanking loops assessed as relative fluorescence intensity at 1 uM measured at pH 7.4 by fluorescent titration; format: nucleic-acid assay
Quadruplex DNA [15] = experiment: Binding affinity to human c-myc G-quadruplex DNA with TTG AGGG TGGGT AGGGT ATGGGT AAA flanking loops assessed as relative fluorescence intensity at 1 uM measured at pH 7.4 by fluorescent titration; format: nucleic-acid assay
Quadruplex DNA [16] = experiment: Binding affinity to human c-myc G-quadruplex DNA with TTG AGGG TGGGT AGGGT GGGT AAATA flanking loops assessed as relative fluorescence intensity at 1 uM measured at pH 7.4 by fluorescent titration; format: nucleic-acid assay
Quadruplex DNA [17] = experiment: Binding affinity to human c-myc G-quadruplex DNA with AGGG TGGGT AGGGT GGGT AAA flanking loops assessed as relative fluorescence intensity at 1 uM measured at pH 7.4 by fluorescent titration; format: nucleic-acid assay
Quadruplex DNA [18] = experiment: Binding affinity to human c-myc G-quadruplex DNA with TTG AGGG TGGGT AGGGT GGGT flanking loops assessed as relative fluorescence intensity at 1 uM measured at pH 7.4 by fluorescent titration; format: nucleic-acid assay
Quadruplex DNA [19] = experiment: Binding affinity to human c-myc G-quadruplex DNA with 4-aminopurine substitution assessed as fluorescence intensity; format: nucleic-acid assay
How it was run: (§3)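 2-aminopurine-labelled c-myc G-quadruplex DNA held at 2 µM in 10 mM Tris-HCl, pH 7.4, 60 mM KCl. Probe or hemin added gradually, and 2-Ap fluorescence intensity monitored.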

Quadruplex DNA [20] = experiment: Binding affinity to human c-myc G-quadruplex DNA with 13-aminopurine substitution assessed as fluorescence intensity; format: nucleic-acid assay; how it was run: as §3
Quadruplex DNA [21] = experiment: Binding affinity to human c-myc G-quadruplex DNA with 22-aminopurine substitution assessed as fluorescence intensity; format: nucleic-acid assay; how it was run: as §3
Quadruplex DNA [22] = experiment: Binding affinity to human c-myc G-quadruplex DNA with 4-aminopurine substitution assessed as fluorescence intensity in presence of hemin; format: nucleic-acid assay; how it was run: as §3
Quadruplex DNA [23] = experiment: Binding affinity to human c-myc G-quadruplex DNA with 13-aminopurine substitution assessed as fluorescence intensity in presence of hemin; format: nucleic-acid assay; how it was run: as §3
Quadruplex DNA [24] = experiment: Binding affinity to human c-myc G-quadruplex DNA with 22-aminopurine substitution assessed as fluorescence intensity in presence of hemin; format: nucleic-acid assay; how it was run: as §3
Quadruplex DNA [25] = experiment: Binding affinity to human c-myc G-quadruplex DNA assessed as displacement of fluorescent labelled compound by measuring decrease in emission in presence of hemin by FID assay; format: nucleic-acid assay
Quadruplex DNA [26] = experiment: Binding affinity to G-quadruplex DNA in human HCCC9810 cells increase in fluorescence intensity at 20 uM by confocal fluorescence microscopy; format: cell-based
How it was run: (§4)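 Live HCCC-9810 cells stained 0.5 h with probe at 20 µM together with DAPI (5 mg/mL) as nuclear counterstain. Imaged by confocal fluorescence microscopy. Intracellular location is assigned from co-staining with DAPI, and uptake is judged from fluorescence intensity within the cells.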

Quadruplex DNA [27] = experiment: Binding affinity to G-quadruplex DNA in human HCCC9810 cells increase in fluorescence intensity in cytoplasm at 20 uM by confocal fluorescence microscopy; format: cell-based; how it was run: as §4
Quadruplex DNA [28] = experiment: Effect on topology of human c-myc G-quadruplex DNA assessed as change in conformation at 265 nm by circular dichroism spectroscopy
Quadruplex DNA [29] = experiment: Binding affinity to human c-myc G-quadruplex DNA in Tris Hcl buffer assessed as increase in fluorescence intensity at 545 nm at 0 to 0.8 uM measured at pH 7.4 by fluorescence emission analysis; details: dose microM 0-0.8

COCCOCCOCCn1c2ccccc2c2cc(/C=C/c3cccc[n+]3C)ccc21.[I-]
Activity (Quadruplex DNA [1]): Active | Time (Quadruplex DNA [2]): 3.87 nanoseconds | Activity (Quadruplex DNA [3]): Active | Activity (Quadruplex DNA [4]): inactive | Activity (Quadruplex DNA [5]): Active | pIC50 [6]: < 4.40 | pIC50 [7]: < 4.40 | pIC50 (HEK-293T): 4.40 | Activity (Quadruplex DNA [8]): Active | Activity (Quadruplex DNA [9]): Active | Activity (Quadruplex DNA [10]): inactive | Flu intensity (Quadruplex DNA [11]): 695 | Flu intensity (Quadruplex DNA [12]): 702 | Flu intensity (Quadruplex DNA [13]): 910 | Flu intensity (Quadruplex DNA [14]): 632 | Flu intensity (Quadruplex DNA [15]): 570 | Flu intensity (Quadruplex DNA [16]): 852 | Flu intensity (Quadruplex DNA [17]): 846 | Flu intensity (Quadruplex DNA [18]): 861 | Activity (Quadruplex DNA [19]): Active | Activity (Quadruplex DNA [20]): Active | Activity (Quadruplex DNA [21]): Active | Activity (Quadruplex DNA [22]): inactive | Activity (Quadruplex DNA [23]): inactive | Activity (Quadruplex DNA [24]): inactive | Activity (Quadruplex DNA [25]): inactive | Activity (Quadruplex DNA [26]): Active | Activity (Quadruplex DNA [27]): Active | Activity (Quadruplex DNA [28]): inactive | Activity (Quadruplex DNA [29]): Active
